According to ChEMBL document CHEMBL4431340, “Pyridyl-alanine as a Hydrophilic, Aromatic Element in Peptide Structural Optimization” (J Med Chem, 2016):
Active and inactive are the calls of the source. The calls are words filed in the database; no cut-off is given here. Non-standard residues stand in square brackets, D forms with d. Residues, ends and D or L forms follow the SMILES beside them. 3Pal = N[C@@H](Cc1cccnc1)C(=O)O; Aib = CC(C)(N)C(=O)O

What was measured:
[1] = Aqueous solubility of the compound in PBS at 1 to 10 mg/ml assessed as precipitate formation at pH 7 at 4 degC after 7 days; type: physicochemical; conditions: buffer, pH 7, 168 h
[2] = biological target: Glucagon receptor (Homo sapiens) (UniProt P47871); experiment: Activation of glucagon receptor (unknown origin) transfected in HEK293 cells co-transfected with luciferase reporter gene linked CRE element assessed as compound EC50 preincubated in PBS buffer for 4 weeks at elevated temperature and pH 7 followed by protein addition measured after 5 hrs in presence of luclite substrate by liquid scintillation counting relative to control; type: functional, cell-based
Summary of the method: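 Analog incubated at 2.0 mg/mL in 50 mM sodium phosphate, 150 mM NaCl at pH 7 (also pH 5, 6), 37 °C, stirred at 200 rpm for 1 and 4 weeks. T=0 reference kept at -45 °C. […] Cells exposed to serial dilutions for 5 h at 37 °C, then LucLite luminescence read. Reported as percent change in EC50.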

Rattus norvegicus [3] = experiment: Antihypoglycemic activity in lean Wistar rat assessed as prevention of insulin-induced glucose reduction at 15 nmol/kg, ip after 60 mins by glucometer; type: functional, organism-based
Summary of the method: (§1)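 Lean rats received a fixed insulin dose chosen to induce hypoglycemia, together with peptide or vehicle. Blood glucose was followed for 60 min after administration. Groups were compared by one-way ANOVA with Dunnett's test against the insulin group, with P < 0.05 taken as significant.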

Rattus norvegicus [4] = experiment: Antihypoglycemic activity in lean Wistar rat assessed as prevention of insulin-induced glucose reduction at 15 nmol/kg, ip after 30 mins by glucometer; type: functional, organism-based; summary of the method: as §1
Rattus norvegicus [5] = experiment: Hyperglycemic activity in lean Wistar rat assessed as elevation of plasma glucose levels at 10 nmol/kg, ip after 120 mins in absence of insulin by glucometer; type: functional, organism-based
[6] = Aqueous solubility of the compound in PBS assessed as precipitate formation at pH 7 after 1 hr; conditions: buffer, pH 7, 1 h
Sus scrofa = experiment: Antihypoglycemic activity in diabetic Yucatan pig assessed as prevention of insulin detemir-induced blood glucose reduction at 10 nmol/kg, sc administered 240 mins post insulin detemir challenge measured during compound dosing by glucometer

Glucagon receptor (Homo sapiens), sequence (P47871 whole entry): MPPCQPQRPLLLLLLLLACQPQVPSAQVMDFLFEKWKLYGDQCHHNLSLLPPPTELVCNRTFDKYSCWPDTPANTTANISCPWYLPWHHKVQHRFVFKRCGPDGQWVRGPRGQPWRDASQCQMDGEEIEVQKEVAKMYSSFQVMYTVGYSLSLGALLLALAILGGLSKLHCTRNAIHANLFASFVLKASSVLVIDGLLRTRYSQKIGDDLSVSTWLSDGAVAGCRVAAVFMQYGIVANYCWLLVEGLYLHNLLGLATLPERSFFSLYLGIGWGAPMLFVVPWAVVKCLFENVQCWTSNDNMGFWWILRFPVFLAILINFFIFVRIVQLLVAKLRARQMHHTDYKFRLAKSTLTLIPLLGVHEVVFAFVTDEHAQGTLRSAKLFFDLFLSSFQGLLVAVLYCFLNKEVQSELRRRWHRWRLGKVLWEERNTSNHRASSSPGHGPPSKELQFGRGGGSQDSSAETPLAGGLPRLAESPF

Row | Molecule | solubility [1] | solubility [6] [mg/mL] | also measured
1 | CSCC[C@H](NC(=O)[C@H](CC(C)C)NC(=O)[C@H](Cc1c[nH]c2ccccc12)NC(=O)[C@H](CCC(N)=O)NC(=O)[C@@H](NC(=O)[C@H](Cc1ccccc1)NC(=O)[C@H](CC(=O)O)NC(=O)[C@H](CCC(N)=O)NC(=O)[C@H](C)NC(=O)[C@H](CCCNC(=N)N)NC(=O)[C@H](CCCNC(=N)N)NC(=O)C(C)(C)NC(=O)[C@H](CC(=O)O)NC(=O)[C@H](CC(C)C)NC(=O)[C@H](Cc1cccnc1)NC(=O)[C@H](CCCCN)NC(=O)[C@H](CO)NC(=O)[C@H](Cc1cccnc1)NC(=O)[C@H](CC(=O)O)NC(=O)[C@H](CO)NC(=O)[C@@H](NC(=O)[C@H](Cc1cccnc1)NC(=O)[C@@H](NC(=O)CNC(=O)[C@H](CCC(N)=O)NC(=O)[C@H](CO)NC(=O)[C@@H](N)Cc1cnc[nH]1)[C@@H](C)O)[C@@H](C)O)C(C)C)C(=O)N[C@@H](CC(N)=O)C(=O)N[C@H](C(=O)O)[C@@H](C)O | Soluble | > 15 | Activity [2]: 82%; Activity (Rattus norvegicus [3]): Active; Activity (Rattus norvegicus [4]): inactive; Activity (Rattus norvegicus [5]): Active; Activity (Sus scrofa): Active
2 | CSCC[C@H](NC(=O)[C@H](CC(C)C)NC(=O)[C@H](Cc1c[nH]c2ccccc12)NC(=O)[C@H](CCC(N)=O)NC(=O)[C@@H](NC(=O)[C@H](Cc1ccccc1)NC(=O)[C@H](CC(=O)O)NC(=O)[C@H](CCC(N)=O)NC(=O)[C@H](C)NC(=O)[C@H](CCCNC(=N)N)NC(=O)[C@H](CCCNC(=N)N)NC(=O)C(C)(C)NC(=O)[C@H](CC(=O)O)NC(=O)[C@H](CC(C)C)NC(=O)[C@H](Cc1cccnc1)NC(=O)[C@H](CCCCN)NC(=O)[C@H](CO)NC(=O)[C@H](Cc1cccnc1)NC(=O)[C@H](CC(=O)O)NC(=O)[C@H](CO)NC(=O)[C@@H](NC(=O)[C@H](Cc1ccccc1)NC(=O)[C@@H](NC(=O)CNC(=O)[C@H](CCC(N)=O)NC(=O)[C@H](CO)NC(=O)[C@@H](N)Cc1cnc[nH]1)[C@@H](C)O)[C@@H](C)O)C(C)C)C(=O)N[C@@H](CC(N)=O)C(=O)N[C@H](C(=O)O)[C@@H](C)O |  | > 15 | 
3 | CSCC[C@H](NC(=O)[C@H](CC(C)C)NC(=O)[C@H](Cc1c[nH]c2ccccc12)NC(=O)[C@H](CCC(N)=O)NC(=O)[C@@H](NC(=O)[C@H](Cc1ccccc1)NC(=O)[C@H](CC(=O)O)NC(=O)[C@H](CCC(N)=O)NC(=O)[C@H](C)NC(=O)[C@H](CCCNC(=N)N)NC(=O)[C@H](CCCNC(=N)N)NC(=O)C(C)(C)NC(=O)[C@H](CC(=O)O)NC(=O)[C@H](CC(C)C)NC(=O)[C@H](Cc1ccncc1)NC(=O)[C@H](CCCCN)NC(=O)[C@H](CO)NC(=O)[C@H](Cc1ccc(O)cc1)NC(=O)[C@H](CC(=O)O)NC(=O)[C@H](CO)NC(=O)[C@@H](NC(=O)[C@H](Cc1ccccc1)NC(=O)[C@@H](NC(=O)CNC(=O)[C@H](CCC(N)=O)NC(=O)[C@H](CO)NC(=O)[C@@H](N)Cc1cnc[nH]1)[C@@H](C)O)[C@@H](C)O)C(C)C)C(=O)N[C@@H](CC(N)=O)C(=O)N[C@H](C(=O)O)[C@@H](C)O |  | > 1 | 
4 | CSCC[C@H](NC(=O)[C@H](CC(C)C)NC(=O)[C@H](Cc1c[nH]c2ccccc12)NC(=O)[C@H](CCC(N)=O)NC(=O)[C@@H](NC(=O)[C@H](Cc1ccccc1)NC(=O)[C@H](CC(=O)O)NC(=O)[C@H](CCC(N)=O)NC(=O)[C@H](C)NC(=O)[C@H](CCCNC(=N)N)NC(=O)[C@H](CCCNC(=N)N)NC(=O)C(C)(C)NC(=O)[C@H](CC(=O)O)NC(=O)[C@H](CC(C)C)NC(=O)[C@H](Cc1ccncc1)NC(=O)[C@H](CCCCN)NC(=O)[C@H](CO)NC(=O)[C@H](Cc1ccncc1)NC(=O)[C@H](CC(=O)O)NC(=O)[C@H](CO)NC(=O)[C@@H](NC(=O)[C@H](Cc1ccccc1)NC(=O)[C@@H](NC(=O)CNC(=O)[C@H](CCC(N)=O)NC(=O)[C@H](CO)NC(=O)[C@@H](N)Cc1cnc[nH]1)[C@@H](C)O)[C@@H](C)O)C(C)C)C(=O)N[C@@H](CC(N)=O)C(=O)N[C@H](C(=O)O)[C@@H](C)O | Soluble | > 15 | 
5 | GLUCAGON |  |  | Activity (Rattus norvegicus [3]): Active; Activity (Rattus norvegicus [4]): inactive; Activity (Rattus norvegicus [5]): Active
6 | CSCC[C@H](NC(=O)[C@H](CC(C)C)NC(=O)[C@H](Cc1c[nH]c2ccccc12)NC(=O)[C@H](CCC(N)=O)NC(=O)[C@@H](NC(=O)[C@H](Cc1ccccc1)NC(=O)[C@H](CC(=O)O)NC(=O)[C@H](CCC(N)=O)NC(=O)[C@H](C)NC(=O)[C@H](CCCNC(=N)N)NC(=O)[C@H](CCCNC(=N)N)NC(=O)C(C)(C)NC(=O)[C@H](CC(=O)O)NC(=O)[C@H](CC(C)C)NC(=O)[C@H](Cc1ccncc1)NC(=O)[C@H](CCCCN)NC(=O)[C@H](CO)NC(=O)[C@H](Cc1ccncc1)NC(=O)[C@H](CC(=O)O)NC(=O)[C@H](CO)NC(=O)[C@@H](NC(=O)[C@H](Cc1ccncc1)NC(=O)[C@@H](NC(=O)CNC(=O)[C@H](CCC(N)=O)NC(=O)[C@H](CO)NC(=O)[C@@H](N)Cc1cnc[nH]1)[C@@H](C)O)[C@@H](C)O)C(C)C)C(=O)N[C@@H](CC(N)=O)C(=O)N[C@H](C(=O)O)[C@@H](C)O | Soluble | > 15 | 
7 | CSCC[C@H](NC(=O)[C@H](CC(C)C)NC(=O)[C@H](Cc1c[nH]c2ccccc12)NC(=O)[C@H](CCC(N)=O)NC(=O)[C@@H](NC(=O)[C@H](Cc1ccccc1)NC(=O)[C@H](CC(=O)O)NC(=O)[C@H](CCC(N)=O)NC(=O)[C@H](C)NC(=O)[C@H](CCCNC(=N)N)NC(=O)[C@H](CCCNC(=N)N)NC(=O)C(C)(C)NC(=O)[C@H](CC(=O)O)NC(=O)[C@H](CC(C)C)NC(=O)[C@H](Cc1ccc(O)cc1)NC(=O)[C@H](CCCCN)NC(=O)[C@H](CO)NC(=O)[C@H](Cc1cccnc1)NC(=O)[C@H](CC(=O)O)NC(=O)[C@H](CO)NC(=O)[C@@H](NC(=O)[C@H](Cc1ccccc1)NC(=O)[C@@H](NC(=O)CNC(=O)[C@H](CCC(N)=O)NC(=O)[C@H](CO)NC(=O)[C@@H](N)Cc1cnc[nH]1)[C@@H](C)O)[C@@H](C)O)C(C)C)C(=O)N[C@@H](CC(N)=O)C(=O)N[C@H](C(=O)O)[C@@H](C)O |  | > 1 | 
8 | CSCC[C@H](NC(=O)[C@H](CC(C)C)NC(=O)[C@H](Cc1c[nH]c2ccccc12)NC(=O)[C@H](CCC(N)=O)NC(=O)[C@@H](NC(=O)[C@H](Cc1cccnc1)NC(=O)[C@H](CC(=O)O)NC(=O)[C@H](CCC(N)=O)NC(=O)[C@H](C)NC(=O)[C@H](CCCNC(=N)N)NC(=O)[C@H](CCCNC(=N)N)NC(=O)C(C)(C)NC(=O)[C@H](CC(=O)O)NC(=O)[C@H](CC(C)C)NC(=O)[C@H](Cc1cccnc1)NC(=O)[C@H](CCCCN)NC(=O)[C@H](CO)NC(=O)[C@H](Cc1cccnc1)NC(=O)[C@H](CC(=O)O)NC(=O)[C@H](CO)NC(=O)[C@@H](NC(=O)[C@H](Cc1cccnc1)NC(=O)[C@@H](NC(=O)CNC(=O)[C@H](CCC(N)=O)NC(=O)[C@H](CO)NC(=O)[C@@H](N)Cc1cnc[nH]1)[C@@H](C)O)[C@@H](C)O)C(C)C)C(=O)N[C@@H](CC(N)=O)C(=O)N[C@H](C(=O)O)[C@@H](C)O (H-HSQGT[3Pal]TSD[3Pal]SK[3Pal]LD[Aib]RRAQD[3Pal]VQWLMNT-OH) | Soluble | > 15 | 
9 | CSCC[C@H](NC(=O)[C@H](CC(C)C)NC(=O)[C@H](Cc1c[nH]c2ccccc12)NC(=O)[C@H](CCC(N)=O)NC(=O)[C@@H](NC(=O)[C@H](Cc1ccccc1)NC(=O)[C@H](CC(=O)O)NC(=O)[C@H](CCC(N)=O)NC(=O)[C@H](C)NC(=O)[C@H](CCCNC(=N)N)NC(=O)[C@H](CCCNC(=N)N)NC(=O)C(C)(C)NC(=O)[C@H](CC(=O)O)NC(=O)[C@H](CC(C)C)NC(=O)[C@H](Cc1ccc(O)cc1)NC(=O)[C@H](CCCCN)NC(=O)[C@H](CO)NC(=O)[C@H](Cc1ccc(O)cc1)NC(=O)[C@H](CC(=O)O)NC(=O)[C@H](CO)NC(=O)[C@@H](NC(=O)[C@H](Cc1cccnc1)NC(=O)[C@@H](NC(=O)CNC(=O)[C@H](CCC(N)=O)NC(=O)[C@H](CO)NC(=O)[C@@H](N)Cc1cnc[nH]1)[C@@H](C)O)[C@@H](C)O)C(C)C)C(=O)N[C@@H](CC(N)=O)C(=O)N[C@H](C(=O)O)[C@@H](C)O |  | > 1 | 
10 | CSCC[C@H](NC(=O)[C@H](CC(C)C)NC(=O)[C@H](Cc1c[nH]c2ccccc12)NC(=O)[C@H](CCC(N)=O)NC(=O)[C@@H](NC(=O)[C@H](Cc1ccccc1)NC(=O)[C@H](CC(=O)O)NC(=O)[C@H](CCC(N)=O)NC(=O)[C@H](C)NC(=O)[C@H](CCCNC(=N)N)NC(=O)[C@H](CCCNC(=N)N)NC(=O)C(C)(C)NC(=O)[C@H](CC(=O)O)NC(=O)[C@H](CC(C)C)NC(=O)[C@H](Cc1cccnc1)NC(=O)[C@H](CCCCN)NC(=O)[C@H](CO)NC(=O)[C@H](Cc1ccc(O)cc1)NC(=O)[C@H](CC(=O)O)NC(=O)[C@H](CO)NC(=O)[C@@H](NC(=O)[C@H](Cc1ccccc1)NC(=O)[C@@H](NC(=O)CNC(=O)[C@H](CCC(N)=O)NC(=O)[C@H](CO)NC(=O)[C@@H](N)Cc1cnc[nH]1)[C@@H](C)O)[C@@H](C)O)C(C)C)C(=O)N[C@@H](CC(N)=O)C(=O)N[C@H](C(=O)O)[C@@H](C)O |  | > 1 | 
